Data set [1] has as its target Histone deacetylase 2 (Homo sapiens, UniProt Q92769). Put plainly: Inhibition of recombinant human C-terminal FLAG-tagged HDAC2 expressed in baculovirus infected Sf9 insect cells using HDAC substrate 3 measured after 30 mins by fluorescence assay.
Data set [2] deals with Histone deacetylase 4 (Homo sapiens) (UniProt P56524). Kind of data set: Inhibition of N-terminal GST tagged/C-terminal His tagged human recombinant HDAC4 (627 to 1084 residues) expressed in baculovirus infected insect cells at 30 uM using HDAC class 2a substrate measured after 30 mins by fluorescence assay relative to control.
Data set [3] deals with T1, Histone deacetylase 7 (Homo sapiens) (UniProt Q8WUI4).
T1 sequence (whole entry): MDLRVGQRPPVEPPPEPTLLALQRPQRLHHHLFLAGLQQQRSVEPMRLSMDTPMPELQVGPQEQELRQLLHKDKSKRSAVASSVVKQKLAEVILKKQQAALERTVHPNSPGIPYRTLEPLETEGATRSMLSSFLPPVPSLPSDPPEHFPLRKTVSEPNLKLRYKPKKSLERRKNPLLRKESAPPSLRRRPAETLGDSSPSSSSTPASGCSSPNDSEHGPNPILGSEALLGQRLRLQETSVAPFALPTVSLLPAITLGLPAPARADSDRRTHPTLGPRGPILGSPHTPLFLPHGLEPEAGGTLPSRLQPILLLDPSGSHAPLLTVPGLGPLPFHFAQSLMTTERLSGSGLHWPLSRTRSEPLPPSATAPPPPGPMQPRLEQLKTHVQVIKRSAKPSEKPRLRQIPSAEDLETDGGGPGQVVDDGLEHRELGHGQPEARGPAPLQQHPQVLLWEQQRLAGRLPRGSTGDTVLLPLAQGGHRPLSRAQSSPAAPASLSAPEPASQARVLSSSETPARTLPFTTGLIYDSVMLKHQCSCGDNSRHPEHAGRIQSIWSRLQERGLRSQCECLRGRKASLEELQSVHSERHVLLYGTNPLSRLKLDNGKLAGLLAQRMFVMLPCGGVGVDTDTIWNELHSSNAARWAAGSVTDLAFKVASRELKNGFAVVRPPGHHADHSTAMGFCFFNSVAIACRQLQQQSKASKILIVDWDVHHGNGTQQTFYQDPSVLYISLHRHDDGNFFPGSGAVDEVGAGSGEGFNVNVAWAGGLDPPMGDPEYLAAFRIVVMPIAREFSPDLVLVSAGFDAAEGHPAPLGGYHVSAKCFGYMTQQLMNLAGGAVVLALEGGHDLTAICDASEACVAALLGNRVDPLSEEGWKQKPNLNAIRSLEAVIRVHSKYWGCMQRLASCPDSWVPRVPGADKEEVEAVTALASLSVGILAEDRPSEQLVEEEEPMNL
Put plainly: Inhibition of recombinant human HDAC7 (518 to end residues) expressed in baculovirus infected insect cells at 30 uM using HDAC class 2a substrate measured after 30 mins by fluorescence assay relative to control.

The target in data set [4] is Histone deacetylase (Homo sapiens) (UniProt Q13547+O15379+Q9UBN7+Q92769+Q9UQL6+Q8WUI4+Q9BY41+Q96DB2+P56524+Q9UKV0+Q969S8). Put plainly: Time-dependent inhibition of HDAC in human HeLaS3 cells assessed as increase in histone H3K9 acetylation at 10 uM by immunoblot analysis. It counts as cell-based. Background: A western blot detects proteins with antibodies after separation by electrophoresis.

Data set [5] in a line: Substrate activity at PYSOCA in human CMEC/D3 cells assessed as transporter-mediated drug uptake measured for 2 mins at 37degC. The class given is ADME, cell-based.
Data set [6] can be described thus: Substrate activity at PYSOCA in human CMEC/D3 cells assessed as Vmax for transporter-mediated drug uptake assessed per mg protein measured for 2 mins at 37degC. It counts as ADME, cell-based. The procedure, abridged: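 Uptake by hCMEC/D3 cells measured over a range of concentrations at 37 °C for 2 min. Km and Vmax were obtained by fitting to Eq. 1. Mean ± S.E., n = 4.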

Data set [7] in a line: Substrate activity at PYSOCA in human CMEC/D3 cells assessed as transporter-mediated drug uptake measured for 2 mins at 37degC in presence of metabolic inhibitor NaN3. The class given is ADME, cell-based. An outline of the steps:
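To deplete cellular ATP, hCMEC/D3 cells were pretreated with 0.1% NaN3 for 20 min. Uptake was then measured at 37 °C for 2 min. Mean ± S.E., n = 4.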

A short description of data set [8]: Substrate activity at PYSOCA in human CMEC/D3 cells assessed as transporter-mediated drug uptake measured for 1 min at 37degC in presence of NH4Cl under intracellular alkalization condition. The class given is ADME, cell-based. The procedure, abridged:
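hCMEC/D3 cells were pretreated in transport buffer with or without 30 mM NH4Cl. Uptake was then measured at 37 °C for 1 min with or without 30 mM NH4Cl (Control, Pre and Acute conditions). Mean ± S.E., n = 4.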

Data set [9] in a line: Substrate activity at PYSOCA in human CMEC/D3 cells assessed as transporter-mediated drug uptake measured for 2 mins at 37degC in presence of pyrilamine. It counts as ADME, cell-based.
Data set [10] in a line: Substrate activity at PYSOCA in human CMEC/D3 cells assessed as transporter-mediated drug uptake measured for 2 mins at 37degC in presence of diphenhydramine. The class given is ADME, cell-based. An outline of the steps: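 Uptake by hCMEC/D3 cells was measured at various substrate concentrations, at 37 °C for 2 min, with or without diphenhydramine (100 µM). Data were analysed by Michaelis-Menten and Lineweaver-Burk plots using nonlinear least-squares regression (Eqs. 1 and 2). Mean ± S.E., n = 4.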

Data set [11] in a line: Substrate activity at PYSOCA in human CMEC/D3 cells assessed as transporter-mediated drug uptake measured for 2 mins at 37degC in presence of memantine. The class given is ADME, cell-based.
Data set [12] is described as follows: Substrate activity at PYSOCA in human CMEC/D3 cells assessed as transporter-mediated drug uptake measured for 2 mins at 37degC in presence of tramadol. It counts as ADME, cell-based.
A short description of data set [13]: Substrate activity at PYSOCA in human CMEC/D3 cells assessed as transporter-mediated drug uptake measured for 2 mins at 37degC in presence of clonidine. It counts as ADME, cell-based.
Data set [14] can be described thus: Substrate activity at PYSOCA in human CMEC/D3 cells assessed as transporter-mediated drug uptake measured for 2 mins at 37degC in presence of varenicline. The class given is ADME, cell-based.
Data set [15] is described as follows: Substrate activity at PYSOCA in human CMEC/D3 cells assessed as transporter-mediated drug uptake measured for 2 mins at 37degC in presence of MPP+. It counts as ADME, cell-based.
Data set [16] in a line: Substrate activity at PYSOCA in human CMEC/D3 cells assessed as transporter-mediated drug uptake measured for 2 mins at 37degC in presence of decynium-22. It counts as ADME, cell-based.
Data set [17] can be described thus: Substrate activity at PYSOCA in human CMEC/D3 cells assessed as transporter-mediated drug uptake measured for 2 mins at 37degC in presence of L-carnitine. It counts as ADME, cell-based.
Data set [18] can be described thus: Substrate activity at PYSOCA in human CMEC/D3 cells assessed as transporter-mediated drug uptake measured for 2 mins at 37degC in presence of choline. The class given is ADME, cell-based.
A short description of data set [19]: Blood brain barrier permeability in Wistar rat brain at 20 uM by LC-MS/MS analysis. The class given is ADME, tissue-based. The procedure, abridged:
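Right cerebral hemisphere of rat perfused with buffer containing test agent (20 µM) at 4.9 mL/min for 1 min.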

The source of these data is ChEMBL document CHEMBL4196230, “Design, Synthesis, and Blood-Brain Barrier Transport Study of Pyrilamine Derivatives as Histone Deacetylase Inhibitors” (ACS Med Chem Lett, 2018).

The source made the active and inactive calls. The calls are words filed in the database; no cut-off is given here. Some results are limits rather than exact numbers.

Sequence of Histone deacetylase 4 (Homo sapiens) (P56524 whole entry, the tested form may be a part): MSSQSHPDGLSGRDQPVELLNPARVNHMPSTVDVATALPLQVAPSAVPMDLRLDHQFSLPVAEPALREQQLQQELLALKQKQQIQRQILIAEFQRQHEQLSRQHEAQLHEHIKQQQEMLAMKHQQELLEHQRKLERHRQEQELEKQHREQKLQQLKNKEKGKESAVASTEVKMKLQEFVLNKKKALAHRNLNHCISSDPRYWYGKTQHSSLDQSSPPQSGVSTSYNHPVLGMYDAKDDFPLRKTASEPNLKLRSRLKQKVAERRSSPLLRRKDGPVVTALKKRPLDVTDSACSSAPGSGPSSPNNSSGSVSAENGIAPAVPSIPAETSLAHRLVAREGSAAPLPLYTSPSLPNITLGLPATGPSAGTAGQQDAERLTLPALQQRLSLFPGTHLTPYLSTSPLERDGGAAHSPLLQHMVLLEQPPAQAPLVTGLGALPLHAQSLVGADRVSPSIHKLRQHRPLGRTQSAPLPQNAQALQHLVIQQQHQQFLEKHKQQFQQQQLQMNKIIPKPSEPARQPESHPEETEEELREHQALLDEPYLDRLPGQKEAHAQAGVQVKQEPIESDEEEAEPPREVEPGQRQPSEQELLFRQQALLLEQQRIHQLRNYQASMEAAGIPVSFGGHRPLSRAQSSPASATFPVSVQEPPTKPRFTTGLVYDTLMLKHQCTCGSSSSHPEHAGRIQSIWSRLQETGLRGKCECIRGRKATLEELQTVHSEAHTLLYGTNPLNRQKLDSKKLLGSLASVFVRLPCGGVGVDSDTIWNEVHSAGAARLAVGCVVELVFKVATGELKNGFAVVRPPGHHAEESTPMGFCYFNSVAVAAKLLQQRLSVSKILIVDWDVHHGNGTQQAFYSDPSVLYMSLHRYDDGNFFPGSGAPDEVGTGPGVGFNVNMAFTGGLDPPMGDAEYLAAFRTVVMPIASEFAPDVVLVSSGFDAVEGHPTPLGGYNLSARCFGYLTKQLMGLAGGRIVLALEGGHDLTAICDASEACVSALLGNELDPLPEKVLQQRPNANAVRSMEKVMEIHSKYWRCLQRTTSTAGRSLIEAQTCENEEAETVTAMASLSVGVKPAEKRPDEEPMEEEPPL
Sequence of Histone deacetylase 2 (Q92769 whole entry, the tested form may be a part): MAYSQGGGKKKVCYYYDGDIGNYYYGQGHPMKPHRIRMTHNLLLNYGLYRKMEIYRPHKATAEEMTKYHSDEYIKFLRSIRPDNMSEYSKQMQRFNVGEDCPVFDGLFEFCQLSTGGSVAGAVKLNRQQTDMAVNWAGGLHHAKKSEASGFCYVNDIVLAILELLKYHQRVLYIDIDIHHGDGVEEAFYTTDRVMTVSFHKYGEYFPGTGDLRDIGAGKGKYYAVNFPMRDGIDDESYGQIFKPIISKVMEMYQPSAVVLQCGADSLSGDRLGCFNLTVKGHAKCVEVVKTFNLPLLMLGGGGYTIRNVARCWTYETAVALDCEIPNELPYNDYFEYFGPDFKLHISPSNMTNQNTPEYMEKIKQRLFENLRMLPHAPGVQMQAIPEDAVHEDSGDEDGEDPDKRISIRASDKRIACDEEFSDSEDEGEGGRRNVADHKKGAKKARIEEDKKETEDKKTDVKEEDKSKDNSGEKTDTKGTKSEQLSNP

Take `COc1ccc(CN(CCN(C)C)c2ccc(C(=O)Nc3ccccc3N)cn2)cc1`: the IC50 (as a rule, the concentration that gives 50% inhibition) in data set [1] is 5.5 µM. Also, the inhibition in [2] and in [3] was less than 10% throughout. The TDI entry in data set [4] is “Active”. Further, the Activity result was “Dose-dependent effect” in data set [5]; “Not Active” in data set [7]; “Not Active” in data set [8]; “Not Active” in data set [9]; “Not Active” in data set [10]; “Not Active” in [11]. For the same compound, the Activity entry in [12] is recorded as “Not Active”; in data set [13], “Not Active”; in [14], “Not Active”; in data set [15], “Active”; in data set [16], “Active”; in data set [17], “Active”. For the same compound, in data set [18], the outcome was Active. For the same compound, the Vmax (commonly the top rate of the reaction or transport when substrate is in excess) in data set [6] came out at 5.17 nmol/min. Further, in [19], the pBBB is 42.4 microL/min/g.
